Experimental data as given in ChEMBL document CHEMBL3877283, “Antitubercular activity of 1,2,3-triazolyl fatty acid derivatives” (Eur J Med Chem, 2017).
≈ marks a conversion by molar mass, not a printed value.

Experiments:
Format in all cases: functional
[1] = tested on: Mycobacterium tuberculosis; experiment: Antimycobacterial activity against isoniazid/streptomycin resistant Mycobacterium tuberculosis isolate 914 measured after 5 days by MTT dye based two-fold microdilution method; details: isolate 914, 120 h
In short: (§1)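 Two-fold serial dilution in 96-well plates in Middlebrook 7H9 with 10% ADS and 1% glycerol (7H9-ADS-G). DMSO stocks were diluted to a top concentration of 100 μg/mL and down to 0.8 μg/mL, run in duplicate. Wells received mid-log bacilli in 7H9-ADS-G, incubated 5 days at 37 °C, then MTT for 24 h. MIC is the lowest concentration blocking yellow-to-purple change. Rifampicin was the control.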

[2] = tested on: Mycobacterium tuberculosis; experiment: Antimycobacterial activity against rifampicin/streptomycin resistant Mycobacterium tuberculosis isolate 675 measured after 5 days by MTT dye based two-fold microdilution method; details: isolate 675, 120 h; in short: as §1
[3] = tested on: Mycobacterium tuberculosis; experiment: Antimycobacterial activity against isoniazid/streptomycin resistant Mycobacterium tuberculosis isolate 396 measured after 5 days by MTT dye based two-fold microdilution method; details: isolate 396, 120 h; in short: as §1
[4] = tested on: Mycobacterium tuberculosis; experiment: Antimycobacterial activity against rifampicin-resistant Mycobacterium tuberculosis isolate 925 measured after 5 days by MTT dye based two-fold microdilution method; details: isolate 925, 120 h; in short: as §1
[5] = tested on: Mycobacterium tuberculosis; experiment: Antimycobacterial activity against isoniazid/streptomycin resistant Mycobacterium tuberculosis isolate 780 measured after 5 days by MTT dye based two-fold microdilution method; details: isolate 780, 120 h; in short: as §1
[6] = tested on: Mycobacterium tuberculosis; experiment: Antimycobacterial activity against isoniazid resistant Mycobacterium tuberculosis isolate 277b measured after 5 days by MTT dye based two-fold microdilution method; details: 120 h; in short: as §1
[7] = tested on: Mycobacterium tuberculosis; experiment: Antimycobacterial activity against rifampicin/isoniazid/pyrazinamide resistant Mycobacterium tuberculosis isolate 501 measured after 5 days by MTT dye based two-fold microdilution method; details: isolate 501, 120 h; in short: as §1
[8] = tested on: Mycobacterium tuberculosis; experiment: Antimycobacterial activity against isoniazid/streptomycin resistant Mycobacterium tuberculosis isolate 681 measured after 5 days by MTT dye based two-fold microdilution method; details: isolate 681, 120 h; in short: as §1
[9] = tested on: Mycobacterium tuberculosis; experiment: Antimycobacterial activity against rifampicin-resistant Mycobacterium tuberculosis isolate 277 measured after 5 days by MTT dye based two-fold microdilution method; details: isolate 277, 120 h; in short: as §1
[10] = tested on: Mycobacterium tuberculosis; experiment: Antimycobacterial activity against rifampicin/isoniazid/pyrazinamide resistant Mycobacterium tuberculosis isolate 122 measured after 5 days by MTT dye based two-fold microdilution method; details: isolate 122, 120 h; in short: as §1
[11] = tested on: Mycobacterium tuberculosis; experiment: Antimycobacterial activity against rifampicin-resistant Mycobacterium tuberculosis isolate 110 measured after 5 days by MTT dye based two-fold microdilution method; details: isolate 110, 120 h; in short: as §1
[12] = tested on: Mycobacterium tuberculosis; experiment: Antimycobacterial activity against isoniazid resistant Mycobacterium tuberculosis isolate 620 measured after 5 days by MTT dye based two-fold microdilution method; details: isolate 620, 120 h; in short: as §1
[13] = tested on: Mycobacterium tuberculosis; experiment: Antimycobacterial activity against rifampicin-resistant Mycobacterium tuberculosis isolate 958 measured after 5 days by MTT dye based two-fold microdilution method; details: isolate 958, 120 h; in short: as §1
[14] = tested on: Mycobacterium tuberculosis; experiment: Antimycobacterial activity against rifampicin-resistant Mycobacterium tuberculosis isolate 300 measured after 5 days by MTT dye based two-fold microdilution method; details: isolate 300, 120 h; in short: as §1

CCCCCCCCc1cn(CC(=O)OCC)nn1
MIC [1]: 1.9 µM (≈ 0.508 µg/mL) | MIC [2]: 1.9 µM (≈ 0.508 µg/mL) | MIC [3]: 1.9 µM (≈ 0.508 µg/mL) | MIC [4]: 1.9 µM (≈ 0.508 µg/mL) | MIC [5]: 1.9 µM (≈ 0.508 µg/mL) | MIC [6]: 1.9 µM (≈ 0.508 µg/mL) | MIC [7]: 3.7 µM (≈ 0.989 µg/mL) | MIC [8]: 1.9 µM (≈ 0.508 µg/mL) | MIC [9]: 1.9 µM (≈ 0.508 µg/mL) | MIC [10]: 0.9 µM (≈ 0.241 µg/mL) | MIC [11]: 1.9 µM (≈ 0.508 µg/mL) | MIC [12]: 1.9 µM (≈ 0.508 µg/mL) | MIC [13]: 1.9 µM (≈ 0.508 µg/mL) | MIC [14]: 1.9 µM (≈ 0.508 µg/mL)
